Data as given in ChEMBL document CHEMBL2074314, “Involvement of human organic anion transporting polypeptide OATP-B (SLC21A9) in pH-dependent transport across intestinal apical membrane” (J Pharmacol Exp Ther, 2003).
Each block holds one compound with its values, some of them ahead of it.

How the values were obtained:
[1] = molecular target: T1, OATP-B (SLCO2B1, OATP2B1) (Homo sapiens, UniProt O94956); assay: in vitro; details: HEK293 cells expressing OATP-B, probe E1S (0.00476 uM)
T1 sequence (O94956 whole entry): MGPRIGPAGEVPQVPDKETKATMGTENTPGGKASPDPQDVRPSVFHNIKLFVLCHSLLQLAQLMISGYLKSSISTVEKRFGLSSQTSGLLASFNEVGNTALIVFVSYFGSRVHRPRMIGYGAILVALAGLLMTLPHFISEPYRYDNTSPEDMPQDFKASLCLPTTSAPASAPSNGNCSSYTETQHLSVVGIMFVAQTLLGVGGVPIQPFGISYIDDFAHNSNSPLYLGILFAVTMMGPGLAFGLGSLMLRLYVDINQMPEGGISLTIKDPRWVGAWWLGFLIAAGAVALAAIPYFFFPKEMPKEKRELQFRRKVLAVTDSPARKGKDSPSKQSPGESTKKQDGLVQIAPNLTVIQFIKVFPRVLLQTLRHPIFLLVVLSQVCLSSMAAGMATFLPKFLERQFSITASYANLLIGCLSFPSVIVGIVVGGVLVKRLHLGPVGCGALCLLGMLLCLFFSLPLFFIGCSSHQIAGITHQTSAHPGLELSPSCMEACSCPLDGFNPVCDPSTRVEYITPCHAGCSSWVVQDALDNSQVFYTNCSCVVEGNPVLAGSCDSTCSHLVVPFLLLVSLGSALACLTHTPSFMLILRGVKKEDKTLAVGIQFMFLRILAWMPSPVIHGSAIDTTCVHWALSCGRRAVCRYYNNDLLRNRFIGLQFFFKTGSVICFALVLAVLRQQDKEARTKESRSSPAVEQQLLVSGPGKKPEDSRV

[2] = molecular target: T1, OATP-B (SLCO2B1, OATP2B1); assay: TP_TRANSPORTER: inhibition of E1S uptake (E1S: 0.00476 uM, benzoic acid: 10000 uM) in OATP-B-expressing HEK293 cells; format: functional, cell-based; parameters: scale not given: the % may be the effect or the level left; details: probe E1S (0.00476 uM), read-out: Activity
Procedure, shortened: (§1)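 HEK293 cells transfected with pcDNA3/OATP-B or empty vector (mock) by calcium phosphate, harvested 40-48 h later and suspended. Preincubated 20 min at 37°C at pH 7.4, then [3H]estrone-3-sulfate (4.76 nM) uptake for 10 min at 37°C in MES-buffered medium, pH 5.5. Cells separated by silicone oil centrifugal filtration and counted by scintillation. Mock-corrected uptake given as % of no-inhibitor control; mean ± S.E.M., n=3 or 4.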

[3] = molecular target: T1, OATP-B (SLCO2B1, OATP2B1); assay: TP_TRANSPORTER: inhibition of E1S uptake (E1S: 0.00476 uM, citric acid: 10000 uM) in OATP-B-expressing HEK293 cells; format: functional, cell-based; parameters: scale not given: the % may be the effect or the level left; details: probe E1S (0.00476 uM), read-out: Activity
Procedure, shortened: as §1

[4] = molecular target: T1, OATP-B (SLCO2B1, OATP2B1); assay: TP_TRANSPORTER: inhibition of E1S uptake (E1S: 0.00476 uM, lactic acid: 10000 uM) in OATP-B-expressing HEK293 cells; format: functional, cell-based; parameters: scale not given: the % may be the effect or the level left; details: probe E1S (0.00476 uM), read-out: Activity
Procedure, shortened: as §1

[5] = molecular target: T2, Solute carrier organic anion transporter family member 2B1 (Homo sapiens, UniProt O94956); assay: TP_TRANSPORTER: uptake (pH 7.4) in OATP-B-expressing HEK293 cells; format: functional, cell-based; details: hek293, pH 7.4
T2 sequence (O94956 whole entry): T1 sequence (O94956 whole entry)

[6] = molecular target: T1, OATP-B (SLCO2B1, OATP2B1); assay: in vitro; details: HEK293 cells expressing OATP-B, probe E1S (0.00476 uM); remark: listed apart in the source
[7] = molecular target: T1, OATP-B (SLCO2B1, OATP2B1); assay: TP_TRANSPORTER: inhibition of E1S uptake (E1S: 0.00476 uM, oxalic acid: 10000 uM) in OATP-B-expressing HEK293 cells; format: functional, cell-based; parameters: scale not given: the % may be the effect or the level left; details: probe E1S (0.00476 uM), read-out: Activity
Procedure, shortened: as §1

[8] = molecular target: T1, OATP-B (SLCO2B1, OATP2B1); assay: TP_TRANSPORTER: inhibition of E1S uptake (E1S: 0.00476 uM, phthalic acid: 10000 uM) in OATP-B-expressing HEK293 cells; format: functional, cell-based; parameters: scale not given: the % may be the effect or the level left; details: probe E1S (0.00476 uM), read-out: Activity
Procedure, shortened: as §1

[9] = molecular target: T2, Solute carrier organic anion transporter family member 2B1; assay: TP_TRANSPORTER: uptake (pH 5.5) in OATP-B-expressing HEK293 cells; format: functional, cell-based; details: hek293, pH 5.5

- activity at 10000 uM [1]: 86.1%
SMILES: CC(=O)O [ACETIC ACID]

- activity at 10000 uM [2]: 56.1%
SMILES: O=C(O)c1ccccc1 [BENZOIC ACID]

SMILES: O=C(O)CC(O)(CC(=O)O)C(=O)O [CITRIC ACID]
- activity at 10000 uM [3]: 97.7%

- activity at 10000 uM [4]: 85.6%
SMILES: C[C@@H](O)C(=O)O [D-LACTIC ACID]

- Activity [5]: substrate [+]
SMILES: C[C@]12CC[C@@H]3c4ccc(OS(=O)(=O)O)cc4CC[C@H]3[C@@H]1CCC2=O [ESTRONE SULFURIC ACID]

- activity at 10000 uM [6]: 59.7%
SMILES: O=C(O)c1cccnc1 [NIACIN]

- activity at 10000 uM [7]: 83.9%
SMILES: O=C(O)C(=O)O [OXALIC ACID]

SMILES: O=C(O)c1ccccc1C(=O)O [PHTHALIC ACID]
- activity at 10000 uM [8]: 42.7%

- Activity [9]: substrate [+]
SMILES: CC[C@H](C)C(=O)O[C@H]1C[C@H](O)C=C2C=C[C@H](C)[C@H](CC[C@@H](O)C[C@@H](O)CC(=O)O)[C@H]21 [PRAVASTATIN]
